Source: ChEMBL document CHEMBL1287651, “Synthesis and in vitro antibacterial activity of fluoroquinolone derivatives containing 3-(N'-alkoxycarbamimidoyl)-4-(alkoxyimino) pyrrolidines” (2010)
In brackets after ≈: the same amount, converted by molar mass.

Assays:
Assay type in all cases: functional
[1] = test system: Staphylococcus aureus; experiment: Antibacterial activity against Staphylococcus aureus ATCC […] after 18 to 24 hrs by twofold serial dilution method
In short: (§1)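 MIC determined by the standard twofold serial dilution method on agar media, screening against Gram-positive and Gram-negative strains. Levofloxacin and gemifloxacin were run alongside as reference drugs.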

[2] = test system: Staphylococcus aureus; experiment: Antibacterial activity against methicillin-resistant Staphylococcus aureus 08-1 after 18 to 24 hrs by twofold serial dilution method
In short: (§2)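 Standard twofold serial agar dilution method on agar media for MIC determination. Screened against representative Gram-positive and Gram-negative strains. Levofloxacin and GMFX served as control drugs.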

[3] = test system: Staphylococcus aureus; experiment: Antibacterial activity against methicillin-sensitive Staphylococcus aureus 08-2 after 18 to 24 hrs by twofold serial dilution method; in short: as §2
[4] = test system: Staphylococcus epidermidis; experiment: Antibacterial activity against methicillin-resistant Staphylococcus epidermidis 09-2 after 18 to 24 hrs by twofold serial dilution method; in short: as §2
[5] = test system: Staphylococcus epidermidis; experiment: Antibacterial activity against methicillin-resistant Staphylococcus epidermidis 09-3 after 18 to 24 hrs by twofold serial dilution method; in short: as §2
[6] = test system: Staphylococcus epidermidis; experiment: Antibacterial activity against methicillin-resistant Staphylococcus epidermidis 09-4 after 18 to 24 hrs by twofold serial dilution method; in short: as §2
[7] = test system: Staphylococcus epidermidis; experiment: Antibacterial activity against methicillin-sensitive Staphylococcus epidermidis 09-3 after 18 to 24 hrs by twofold serial dilution method; in short: as §2
[8] = test system: Staphylococcus epidermidis; experiment: Antibacterial activity against methicillin-sensitive Staphylococcus epidermidis 09-6 after 18 to 24 hrs by twofold serial dilution method; in short: as §2
[9] = test system: Streptococcus pneumoniae; experiment: Antibacterial activity against Streptococcus pneumoniae 08-2 after 18 to 24 hrs by twofold serial dilution method; in short: as §1
[10] = test system: Streptococcus pneumoniae; experiment: Antibacterial activity against Streptococcus pneumoniae 08-4 after 18 to 24 hrs by twofold serial dilution method; in short: as §1
[11] = test system: Enterococcus faecium; experiment: Antibacterial activity against Enterococcus faecium 08-2 after 18 to 24 hrs by twofold serial dilution method; in short: as §1
[12] = test system: Enterococcus faecium; experiment: Antibacterial activity against Enterococcus faecium 08-7 after 18 to 24 hrs by twofold serial dilution method; in short: as §1
[13] = test system: Enterococcus faecalis; experiment: Antibacterial activity against Enterococcus faecalis 08-10 after 18 to 24 hrs by twofold serial dilution method; in short: as §1
[14] = test system: Enterococcus faecalis; experiment: Antibacterial activity against Enterococcus faecalis 08-12 after 18 to 24 hrs by twofold serial dilution method; in short: as §1
[15] = test system: Escherichia coli; experiment: Antibacterial activity against Escherichia coli ATCC 25922 after 18 to 24 hrs by twofold serial dilution method; in short: as §1
[16] = test system: Escherichia coli; experiment: Antibacterial activity against Escherichia coli 08-21 after 18 to 24 hrs by twofold serial dilution method; in short: as §1
[17] = test system: Escherichia coli; experiment: Antibacterial activity against Escherichia coli 08-22 after 18 to 24 hrs by twofold serial dilution method; in short: as §1
[18] = test system: Klebsiella pneumoniae; experiment: Antibacterial activity against Klebsiella pneumoniae 09-21 after 18 to 24 hrs by twofold serial dilution method; in short: as §1
[19] = test system: Klebsiella pneumoniae; experiment: Antibacterial activity against Klebsiella pneumoniae 09-22 after 18 to 24 hrs by twofold serial dilution method; in short: as §1
[20] = test system: Klebsiella pneumoniae; experiment: Antibacterial activity against Klebsiella pneumoniae 09-23 after 18 to 24 hrs by twofold serial dilution method; in short: as §1
[21] = test system: Pseudomonas aeruginosa; experiment: Antibacterial activity against Pseudomonas aeruginosa ATCC 27853 after 18 to 24 hrs by twofold serial dilution method; in short: as §1
[22] = test system: Pseudomonas aeruginosa; experiment: Antibacterial activity against Pseudomonas aeruginosa 09-32 after 18 to 24 hrs by twofold serial dilution method; in short: as §1
[23] = test system: Pseudomonas aeruginosa; experiment: Antibacterial activity against Pseudomonas aeruginosa 09-33 after 18 to 24 hrs by twofold serial dilution method; in short: as §1
[24] = test system: Pseudomonas aeruginosa; experiment: Antibacterial activity against Pseudomonas aeruginosa 09-34 after 18 to 24 hrs by twofold serial dilution method; in short: as §1
[25] = test system: Pseudomonas aeruginosa; experiment: Antibacterial activity against Pseudomonas aeruginosa 09-35 after 18 to 24 hrs by twofold serial dilution method; in short: as §1

| SMILES | MIC [1] [µg/mL] | MIC [2] [µg/mL] | MIC [3] [µg/mL] | MIC [4] [µg/mL] | MIC [5] [µg/mL] | MIC [6] [µg/mL] | MIC [7] [µg/mL] | MIC [8] [µg/mL] | MIC [9] [µg/mL] | MIC [10] [µg/mL] | MIC [11] [µg/mL] | MIC [12] [µg/mL] | MIC [13] [µg/mL] | MIC [14] [µg/mL] | MIC [15] [µg/mL] | MIC [16] [µg/mL] | MIC [17] [µg/mL] | MIC [18] [µg/mL] | MIC [19] [µg/mL] | MIC [20] [µg/mL] | other results |
| --- | --- | --- | --- | --- | --- | --- | --- | --- | --- | --- | --- | --- | --- | --- | --- | --- | --- | --- | --- | --- | --- |
| CCO/N=C1\CN(c2c(F)cc3c(=O)c(C(=O)O)cn(C4CC4)c3c2OC)CC1/C(N)=N\O (stereo not given) | 0.25 (≈ 0.542 µM) | 0.25 (≈ 0.542 µM) | 0.25 (≈ 0.542 µM) | 0.5 (≈ 1.08 µM) | 0.25 (≈ 0.542 µM) | 0.5 (≈ 1.08 µM) | 0.25 (≈ 0.542 µM) | 0.25 (≈ 0.542 µM) | 1 (≈ 2.17 µM) | 1 (≈ 2.17 µM) | > 128 | > 128 | > 128 | > 128 | 128 (≈ 277 µM) | > 128 | > 128 | > 128 | 4 (≈ 8.67 µM) | > 128 | MIC [21]: 32 µg/mL (≈ 69.3 µM); MIC [22]: 64 µg/mL (≈ 139 µM); MIC [23]: > 128 µg/mL; MIC [24]: > 128 µg/mL; MIC [25]: 64 µg/mL (≈ 139 µM) |
| CO/N=C1\CN(c2c(F)cc3c(=O)c(C(=O)O)cn(CCF)c3c2F)CC1/C(N)=N\O (stereo not given) | 1 (≈ 2.27 µM) | 1 (≈ 2.27 µM) | > 128 | > 128 | 1 (≈ 2.27 µM) | 0.5 (≈ 1.13 µM) | 0.5 (≈ 1.13 µM) | 1 (≈ 2.27 µM) | 1 (≈ 2.27 µM) | > 128 | > 128 | > 128 | > 128 | > 128 | > 128 | > 128 | > 128 | > 128 | > 128 | > 128 | MIC [21]: > 128 µg/mL; MIC [22]: > 128 µg/mL; MIC [23]: > 128 µg/mL; MIC [24]: > 128 µg/mL; MIC [25]: > 128 µg/mL |
| CCO/N=C(/N)C1CN(c2nc3c(cc2F)c(=O)c(C(=O)O)cn3-c2ccc(F)cc2F)C/C1=N\OC (stereo not given) | 0.125 (≈ 0.241 µM) | 0.25 (≈ 0.482 µM) | 0.25 (≈ 0.482 µM) | 2 (≈ 3.86 µM) | 0.25 (≈ 0.482 µM) | 0.25 (≈ 0.482 µM) | 0.125 (≈ 0.241 µM) | 0.25 (≈ 0.482 µM) | > 128 | > 128 | > 128 | > 128 | > 128 | > 128 | > 128 | > 128 | > 128 | > 128 | 32 (≈ 61.7 µM) | > 128 | MIC [21]: > 128 µg/mL; MIC [22]: > 128 µg/mL; MIC [23]: > 128 µg/mL; MIC [24]: > 128 µg/mL; MIC [25]: > 128 µg/mL |
| CO/N=C1\CN(c2c(F)cc3c(=O)c(C(=O)O)cn(C4CC4)c3c2OC)CC1/C(N)=N\O (stereo not given) | 0.25 (≈ 0.559 µM) | 0.25 (≈ 0.559 µM) | 0.25 (≈ 0.559 µM) | 0.5 (≈ 1.12 µM) | 0.25 (≈ 0.559 µM) | 0.25 (≈ 0.559 µM) | 0.25 (≈ 0.559 µM) | 0.25 (≈ 0.559 µM) | 4 (≈ 8.94 µM) | 4 (≈ 8.94 µM) | > 128 | > 128 | > 128 | > 128 | > 128 | > 128 | > 128 | > 128 | 1 (≈ 2.24 µM) | > 128 | MIC [21]: 16 µg/mL (≈ 35.8 µM); MIC [22]: 32 µg/mL (≈ 71.5 µM); MIC [23]: > 128 µg/mL; MIC [24]: > 128 µg/mL; MIC [25]: 32 µg/mL (≈ 71.5 µM) |
| CCO/N=C1\CN(c2c(F)cc3c(=O)c(C(=O)O)cn4c3c2OC[C@@H]4C)CC1/C(N)=N\OCC (stereo not given in full) | 1 (≈ 2.1 µM) | 64 (≈ 135 µM) | 64 (≈ 135 µM) | > 128 | > 128 | > 128 | 8 (≈ 16.8 µM) | 8 (≈ 16.8 µM) | 64 (≈ 135 µM) | > 128 | > 128 | > 128 | > 128 | > 128 | 128 (≈ 269 µM) | > 128 | > 128 | > 128 | > 128 | > 128 | MIC [21]: 64 µg/mL (≈ 135 µM); MIC [22]: 64 µg/mL (≈ 135 µM); MIC [23]: > 128 µg/mL; MIC [24]: > 128 µg/mL; MIC [25]: 64 µg/mL (≈ 135 µM) |
| CCO/N=C1\CN(c2nc3c(cc2F)c(=O)c(C(=O)O)cn3-c2ccc(F)cc2F)CC1/C(N)=N\OC (stereo not given) | 0.25 (≈ 0.482 µM) | 0.25 (≈ 0.482 µM) | 0.25 (≈ 0.482 µM) | 0.125 (≈ 0.241 µM) | 0.25 (≈ 0.482 µM) | 0.25 (≈ 0.482 µM) | 0.125 (≈ 0.241 µM) | 0.25 (≈ 0.482 µM) | 32 (≈ 61.7 µM) | 32 (≈ 61.7 µM) | > 128 | > 128 | > 128 | > 128 | 128 (≈ 247 µM) | > 128 | > 128 | 0.25 (≈ 0.482 µM) | 32 (≈ 61.7 µM) | 32 (≈ 61.7 µM) | MIC [21]: 32 µg/mL (≈ 61.7 µM); MIC [22]: > 128 µg/mL; MIC [23]: > 128 µg/mL; MIC [24]: > 128 µg/mL; MIC [25]: > 128 µg/mL |
